# NF-kB neuron act = compounds increasing NF-kB expression in human neuronal cells. NF-kB reporter expression; stronger effect = higher value. fold change at 12.5 µM. actives 1.6% (n = 190,000). AID 1239; in the data active means fold change above about 3.3
# APP 5'UTR act = activates APP 5'UTR luciferase reporter. SH-SY5Y APP 5'UTR luciferase reporter, luminescence; zero percent = DMSO vehicle wells. activation, % at 2 µM. actives 1% (n = 190,000). AID 1276;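 active means activation above a set limit, based on mean plus 3 SD of controls, cut at about 140% in these data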
# STAT1 activator = increases IFN-gamma driven STAT1 reporter signal. NIH 3T3 STAT1-luciferase reporter, luminescence; 100% = IFN-gamma alone, no compound. actives 2.6% (n = 200,000). activation (% of control), % at 5.5 µM;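 active means activation above the screen-wide mean activation plus 3 SD, cut at about 130% in these data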;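 further: raw ratio to IFN-gamma control signal so 100% means no change and 0% no light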
# STAT3 activator = activators of IL-6 induced STAT3 signaling; U3A cells, IL-6 STAT3-luciferase reporter, luminescence; 100% = signal with IL-6 EC80 alone; activation (% of control), % at 5.6 µM; AID 871; actives 0.91% (n = 190,000);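 active means activation above the screen-wide mean of compound activation plus 3 SD, cut at about 130% in these data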;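 further: 0% = background luminescence of wells with medium and substrate only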
#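 Test system: STAT3-luciferase reporter U3A cells; Detection: reporter luminescence signal; Times: 1 h compound pre-exposure, 6 h IL-6 stimulation, 37 °C; Benchmarks: IL-6-only high control; Also added: IL-6 stimulus at 33 ng/mL final.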
# STAT3 inh = reduces IL-6 driven STAT3 reporter signal; U3A cells, IL-6 STAT3-luciferase reporter, luminescence; host cell line lacks STAT1; inhibition, % at 5.5 µM; actives 0.89% (n = 190,000); AID 862;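 active means inhibition above the mean inhibition across all screened compounds plus 3 SD, cut at about 44% in these data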;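 further: 0% = DMSO only wells and 100% = 100 µM nifuroxazide control wells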
# STAT1 inh = inhibitors of IFN-gamma induced STAT1 signaling; NIH 3T3 STAT1-luciferase reporter, luminescence; inhibition, % at 5.5 µM; actives 0.35% (n = 200,000); AID 920;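 active means inhibition above a set limit, the mean inhibition across all tested compounds plus 3 SD, cut at about 34% in these data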;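 further: 0% = IFN-gamma with DMSO and 100% = IFN-gamma with 300 µM nifuroxazide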
# Active calls of the source: *; nt = no result given. The list is not random: actives were taken first. Their share in the collection is about 4.9%.
SMILES,NF-kB neuron act,APP 5'UTR act,STAT1 activator,STAT3 activator,STAT3 inh,STAT1 inh
COC(=O)c1ccc(-c2ccc(/C=N/N3C(=O)C4C5C=CC(CC5)C4C3=O)o2)cc1 (stereo unspecified),1.5,58,132*,108,-6,-37
CS(=O)(=O)Nc1ccc(C2=NN(S(C)(=O)=O)C(c3ccc4c(c3)OCO4)C2)cc1 (stereo unspecified),2.3,66,143*,116,-16,-49
CC(Oc1ccccc1)C(=O)Nc1nnc(C2CCCCC2)s1 (stereo unspecified),1.8,55,124,108,-4,-28
O=[N+]([O-])c1ccc(Cc2nnc(-c3ccccc3Cl)o2)cc1,3.6*,166*,97,81,31,3
COc1ccc(N2C(=O)C3CCCN3C2c2ccccc2OC)cc1 (stereo unspecified),1.2,-6,93,97,12,7
Cc1cc(=O)[nH]c(SCC(=O)N2CCN(S(=O)(=O)c3ccccc3)C2)n1,1.1,6,97,101,5,2
CCCC(=O)NC(c1ccccc1OC)c1ccc2cccnc2c1O (stereo unspecified),4.7*,-75,93,90,14,6
CC(C)c1ccc(/C=C/C2=NNC(=O)CC2)cc1,4.6*,165*,136*,71,36,-38
Cc1ccccc1C(=O)O/N=C(\N)c1ccncc1,1.9,37,133*,99,6,-37
Oc1ccc(CN2CCN(Cc3ccccc3)CC2)c2cccnc12,6*,12,102,99,6,-2
CC(Sc1ccccc1)C(=O)NN=C1CCCCCC1 (stereo unspecified),1.1,9,102,104,5,-2
CC(=O)N(/N=C1\Sc2ccccc2C1=O)c1cccc(C)c1,7.1*,136*,127,111,-8,-30
O=c1oc2ccccc2cc1-c1ccc(O)cc1,2.6,47,134*,110,-15,-33
O=C(COC(=O)[C@@H]1CCCN1S(=O)(=O)c1ccccc1F)Nc1ccc(OC(F)F)cc1,1.1,-21,95,108,-9,4
Cc1nn(-c2nc3ccccc3s2)c(N)c1Sc1ccc(F)cc1,1.2,32,138*,158*,-59,-42
O=C(CSc1ccccn1)Nc1ccc2c(c1)C(=O)c1ccccc1C2=O,1.1,83,120,99,-1,-19
CCCN1CCN(CCCNC(=O)CCn2nc(-c3ccccc3)ccc2=O)CC1,1.1,-7,107,98,14,-9
O=C(Nc1cccc(O)c1)c1ccc(C(F)(F)F)cc1,3.7*,91,104,68,42,-5
CC(=O)/C(=C/c1ccccc1)C(=O)Nc1ccccc1C,1.1,6,87,92,14,12
Fc1ccc(OCc2nc(-c3cccs3)no2)cc1,2.4,88,140*,105,-1,-45
CCNc1nc(NCC)n2c(SCC(=O)c3ccccc3F)nnc2n1,1.4,-13,92,97,6,8
Cc1cccc(C)c1NC(=O)CNc1ncnc2sc(C)c(C)c12,1.6,-11,105,96,1,-5
C(=N\Nc1nc(-c2ccccc2)cs1)/c1ccco1,5.2*,156*,147*,95,4,-51
O=C1CCCC2=C1C(c1ccc(O)cc1)c1c(ccc3ccccc13)N2 (stereo unspecified),0.89,202*,100,107,-6,-1
CC(C)(C)c1cc(C(=O)N2CCN(c3ncccn3)CC2)ccn1,4.8*,4,96,93,10,8
SMILES,NF-kB neuron act,APP 5'UTR act,STAT1 activator,STAT3 activator,STAT3 inh,STAT1 inh
O=C(/C=C/c1ccc(Cl)cc1Cl)c1nc2ccccc2[nH]1,1.2,6,101,94,13,-1
CC1CCc2c(C(=O)Nc3nccs3)csc2C1 (stereo unspecified),4.1*,60,116,109,-8,-17
CN1CCc2nc3sc(C(=O)C45CC6CC(CC(C6)C4)C5)c(N)c3cc2C1,1,3,96,106,-3,5
Cc1ccccc1-c1nnc(NC(=O)c2cc3ccccc3oc2=O)s1,1.2,19,103,100,0,-3
Cc1[nH]c2ccccc2c1CC(=O)O,0.88,8,99,133*,-34,1
Cc1ccc(/C=C2\Sc3ccccc3C2=O)s1,5.5*,28,93,117,-8,8
CC(C)(C)c1ccc(C(=O)c2c[nH]c(C(=O)O)c2)cc1,0.88,88,142*,99,9,-48
O=c1[nH]c(-c2ccccn2)nc2ccccc12,1.5,32,135*,94,9,-38

# Bioassay records deposited in PubChem BioAssay by several laboratories.
